pEC50: −log10 of the molar value. The source made the active and inactive calls. The rule behind the calls is not given here.
Key:
Mus musculus [1] = species on record: Mus musculus; assay: Inhibition of capsaicin-induction of paw lifting in Swiss mouse; type: functional, organism-based
Outline: (§1)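 Mouse nocifensive test: intraplantar capsaicin (0.1 nmol/20 μl, in 4% DMSO) or HNE (120 nmol/20 μl, in saline), with camphor, gentamycin or capsazepine co-injected intraplantar. Licking/lifting time recorded for 5 min; vehicle controls. Mean ± SEM; ANOVA with Bonferroni.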

[2] = molecular target: Transient receptor potential cation channel subfamily A member 1 (Rattus norvegicus) (UniProt Q6RI86); assay: Activity at TRPA1 channel in rat dorsal root ganglion neurons assessed as attenuation of capsaicin-induced intracellular calcium; type: tissue-based
Outline: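 Cultured rat DRG neurons, Fura2/AM calcium imaging. Capsaicin (0.1 μM)-evoked [Ca2+]i responses measured in the presence of TRPA1 antagonists.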

Rattus norvegicus [3] = species on record: Rattus norvegicus; assay: Reduction of capsaocin-induction of allodynia in rat
Mus musculus [4] = species on record: Mus musculus; assay: Attenuation of capsaicin-induction of paw lifting in Swiss mouse; type: functional, organism-based; outline: as §1
Rattus norvegicus [5] = species on record: Rattus norvegicus; assay: Reversal of induction of allodynia in rat in presence of gentamycin
Esophagus [6] = assay: Induction of neurogenic inflammation in rat esophagus assessed as CGRP peptide release for 20 mins; type: functional, tissue-based
Outline: (§2)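 Rat lumbar dorsal spinal cord or esophagus slices (≈0.4 mm), stabilized 60 min in Krebs' solution at 37°C. Agonist superfused 20 min (HNE 50 or 100 μM). Fractions collected every 10 min into ethanoic acid (final 2 N), freeze-dried, and assayed for SP- or CGRP-like immunoreactivity (fmol/g/20 min). Controls: capsaicin desensitization (10 μM, 20 min) or 2 mM EGTA. n ≥ 4 slices; mean ± SEM.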

[7] = molecular target: Transient receptor potential cation channel subfamily A member 1 (Rattus norvegicus) (UniProt Q6RI86); assay: Reversal of activation of TRPA1 channel in rat dorsal root ganglion neurons at 100 uM by calcium imaging in presence of ruthenium red; type: tissue-based
Outline: (§3)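 Cultured rat DRG neurons, Fura2/AM ratiometric calcium imaging. HNE 100 μM-evoked [Ca2+]i rise measured with ruthenium red (1 μM), (+) camphor (1 mM), gentamycin (100 μM) or capsazepine (10 μM), each versus vehicle. n ≥ 22 cells; mean ± SEM; Bonferroni test.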

[8] = molecular target: T1, Transient receptor potential cation channel subfamily A member 1 (Rattus norvegicus, UniProt Q6RI86); assay: Activation of TRPA1 channel in rat dorsal root ganglion neurons assessed as increase in intracellular calcium level; type: tissue-based
Outline: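 Rat DRG neurons in culture, loaded with Fura2/AM and read by ratiometric calcium imaging. Agonist applied in the bath at 30–500 μM, with a concentration-response used to derive the EC50. n ≥ 22 cells.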

Mus musculus [9] = assay: Induction of paw licking in intraplantarly dosed Swiss mouse at 120 nmol/paw; type: functional, organism-based
Outline: (§4)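 Male Swiss mice injected intraplantar with HNE 120 nmol in 20 μl 0.9% saline. Time spent licking and lifting the injected paw recorded for 5 min immediately after injection; vehicle controls.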

[10] = molecular target: Transient receptor potential cation channel subfamily A member 1 (Homo sapiens) (UniProt O75762); assay: Reversal of activation of human TRPA1 channel expressed in xenopus oocytes by two electrode voltage-clamp technique in presence of ruthenium red; type: cell-based; settings: Oocyte
Outline: (§5)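 Two-electrode voltage clamp at +70 mV holding potential on Xenopus oocytes expressing human TRPA1, with voltage ramps for current–voltage relationships. Agonist challenge followed by ruthenium red (10 μM) block; 2-aminoethyl diphenylborinate (200 μM) used as reference agonist.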

Spinal cord [11] = assay: Induction of neurogenic inflammation in rat dorsal spinal cord assessed as substance P release for 20 mins; type: functional, tissue-based; outline: as §2
Mus musculus [12] = assay: Induction of paw lifting in TRPA1-deficient intraplantarly dosed Swiss mouse at 120 nmol/paw; type: functional, organism-based
Outline: (§6)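 Male TRPA1-deficient mice and wild-type littermates (about 30 g) injected intraplantar with HNE 120 nmol in 20 μl 0.9% saline. Total licking/lifting time recorded for 5 min, scored blind to genotype. n = 6 per group; single-factor ANOVA.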

Mus musculus [13] = species on record: Mus musculus; assay: Induction of paw lifting in Swiss mouse; type: functional, organism-based
Outline: (§7)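 Male Swiss mice injected intraplantar with HNE at 15–240 nmol in 20 μl saline, then placed in a chamber. Total time licking and lifting the injected paw recorded for 5 min.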

[14] = molecular target: Transient receptor potential cation channel subfamily A member 1 (Rattus norvegicus) (UniProt Q6RI86); assay: Activation of TRPA1 channel in rat dorsal root ganglion neurons assessed as increase in intracellular calcium level at 300 uM; type: tissue-based
Outline: (§8)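 Cultured rat dorsal root ganglion neurons loaded with Fura2/AM. HNE bath-applied across 30–500 μM. Ratiometric calcium imaging of the rise in [Ca2+]i, with capsaicin response recorded. Dose–response curve built from n ≥ 22 cells; mean ± SEM.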

Spinal cord [15] = assay: Induction of neurogenic inflammation in rat dorsal spinal cord assessed as CGRP peptide release for 20 mins; type: functional, tissue-based; outline: as §2
Mus musculus [16] = species on record: Mus musculus; assay: Reversal of induction of paw lifting in Swiss mouse at 15 to 240 nmol/paw in presence gentamycin; type: functional, organism-based; outline: as §1
[17] = molecular target: Transient receptor potential cation channel subfamily A member 1 (Rattus norvegicus) (UniProt Q6RI86); assay: Agonist activity at rat TRPA1 channel expressed in HEK293 cells assessed as increase in intracellular calcium; type: functional, cell-based
Outline: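 Stable Flp-In HEK293 line expressing C-terminally HA11-tagged rat TRPA1 under a tetracycline-inducible promoter, induced with 0.1 μg/ml tetracycline 16 h before testing. Uninduced and vector-control cells also tested. Fura2/AM [Ca2+]i read in a fluorescence plate reader, 30,000 cells per well, n = 4 wells per concentration. Concentration–response used to derive EC50.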

Rattus norvegicus [18] = species on record: Rattus norvegicus; assay: Reversal of induction of allodynia in rat in presence of camphor
Esophagus [19] = assay: Induction of neurogenic inflammation in rat esophagus assessed as substance P release for 20 mins; type: functional, tissue-based; outline: as §2
[20] = molecular target: Transient receptor potential cation channel subfamily A member 1 (Rattus norvegicus) (UniProt Q6RI86); assay: Reversal of activation of TRPA1 channel in rat dorsal root ganglion neurons at 100 uM by calcium imaging in presence of capsazepine; type: tissue-based; outline: as §3
Mus musculus [21] = assay: Induction of paw lifting in intraplantarly dosed Swiss mouse at 120 nmol/paw; type: functional, organism-based; outline: as §4
[22] = molecular target: Transient receptor potential cation channel subfamily A member 1 (Rattus norvegicus) (UniProt Q6RI86); assay: Reversal of activation of TRPA1 channel in rat dorsal root ganglion neurons at 100 uM by calcium imaging in presence of gentamycin; type: tissue-based; outline: as §3
[23] = molecular target: Transient receptor potential cation channel subfamily A member 1 (Homo sapiens) (UniProt O75762); assay: Agonist activity at human TRPA1 channel expressed in xenopus oocytes assessed as membrane currents by two electrode voltage-clamp technique; type: functional, cell-based; settings: Oocyte; outline: as §5
[24] = molecular target: Transient receptor potential cation channel subfamily A member 1 (Rattus norvegicus) (UniProt Q6RI86); assay: Activation of TRPA1 channel in rat dorsal root ganglion neurons assessed as increase in intracellular calcium level at 50 uM; type: tissue-based; outline: as §8
Mus musculus [25] = species on record: Mus musculus; assay: Induction of paw licking in Swiss mouse; type: functional, organism-based; outline: as §7
[26] = molecular target: Transient receptor potential cation channel subfamily A member 1 (Rattus norvegicus) (UniProt Q6RI86); assay: Reversal of activation of TRPA1 channel in rat dorsal root ganglion neurons at 100 uM by calcium imaging in presence of camphor; type: tissue-based; outline: as §3
Mus musculus [27] = assay: Induction of paw licking in intraplantarly dosed TRPA1-deficient Swiss mouse at 120 nmol/paw; type: functional, organism-based; outline: as §6
[28] = molecular target: T1, Transient receptor potential cation channel subfamily A member 1; assay: Agonist activity at rat TRPA1 channel expressed in tetracycline induced HEK293 cells assessed as increase in intracellular calcium; type: functional, cell-based
Outline: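 Stable HEK293 FLPTREX line carrying HA-tagged rat TRPA1 under a tetracycline-inducible promoter. Expression induced with 0.1 μg/ml tetracycline 16 h before the assay. Fura2/AM [Ca2+]i read on a multiwell fluorescence plate reader, 30,000 cells per well, 10–100 μM, n = 4 wells per concentration, EC50 derived.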

Rattus norvegicus [29] = assay: Increase in plasma extravasation in intraplantar dosed rat hind paw; type: functional, organism-based
Outline: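 Male Sprague–Dawley rats (250 g) given Evans Blue (30 mg/kg) into the tail vein 1 min before intraplantar HNE (60–150 nmol in 30 μl) or vehicle. Killed by exsanguination at 30 min; paw skin dye extracted in formamide 48 h at room temperature in the dark and read at 620 nm, expressed as ng/g wet tissue. SR140333 (1.6 μmol/kg i.v.) given 15 min before. n ≥ 4.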

Rattus norvegicus [30] = species on record: Rattus norvegicus; assay: Induction of allodynia in rat
Rattus norvegicus [31] = species on record: Rattus norvegicus; assay: Reversal of induction of allodynia in rat in presence of capsazepine
Spinal cord [32] = assay: Induction of neurogenic inflammation in rat dorsal spinal cord assessed as substance P release per 20 mins at 10 uM; type: functional
Outline: (§9)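 Rat lumbar dorsal spinal cord or esophagus slices (~0.4 mm), stabilized 60 min in Krebs' solution at 37°C, then superfused. Fractions collected at 10-min intervals into ethanoic acid (final 2 N), freeze-dried, reconstituted, and assayed for SP or CGRP immunoreactivity. Results in fmol/g/20 min, at least four experiments.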

Esophagus [33] = assay: Induction of neurogenic inflammation in rat esophagus assessed as substance P release per 20 mins at 50 uM; type: functional; outline: as §9
Spinal cord [34] = assay: Induction of neurogenic inflammation in rat dorsal spinal cord assessed as CGRP release per 20 mins at 10 uM in calcium free medium; type: functional
Outline: (§10)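 Rat dorsal spinal cord or esophagus slices superfused in Krebs' solution at 37°C, with extracellular Ca2+ chelated by 2 mM EGTA added to the bath. Fractions collected every 10 min into ethanoic acid (final 2 N), freeze-dried, and assayed for SP or CGRP immunoreactivity. Results in fmol/g/20 min, at least four experiments.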

Spinal cord [35] = assay: Induction of neurogenic inflammation in capsaicin desensitized rat dorsal spinal cord assessed as substance P release per 20 mins at 10 uM; type: functional
Outline: (§11)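 Rat lumbar dorsal spinal cord or esophagus slices (~0.4 mm), superfused in Krebs' solution at 37°C after 60 min stabilization. Tissue desensitized beforehand with 10 μM capsaicin for 20 min. Fractions collected at 10-min intervals into ethanoic acid (final 2 N), freeze-dried, and assayed for SP or CGRP immunoreactivity. Results in fmol/g/20 min, at least four experiments.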

Spinal cord [36] = assay: Induction of neurogenic inflammation in rat dorsal spinal cord assessed as substance P release per 20 mins at 10 uM in calcium free medium; type: functional; outline: as §10
Esophagus [37] = assay: Induction of neurogenic inflammation in rat esophagus assessed as CGRP release per 20 mins at 50 uM; type: functional; outline: as §9
Esophagus [38] = assay: Induction of neurogenic inflammation in capsaicin desensitized rat esophagus assessed as CGRP release per 20 mins at 50 uM; type: functional; outline: as §11
Spinal cord [39] = assay: Induction of neurogenic inflammation in rat dorsal spinal cord assessed as CGRP peptide release per 20 mins at 10 uM; type: functional; outline: as §9
Esophagus [40] = assay: Induction of neurogenic inflammation in rat esophagus assessed as substance P release per 20 mins at 50 uM in calcium free medium; type: functional; outline: as §10
Esophagus [41] = assay: Induction of neurogenic inflammation in rat esophagus assessed as CGRP release per 20 mins at 50 uM in calcium free medium; type: functional; outline: as §10
Spinal cord [42] = assay: Induction of neurogenic inflammation in capsaicin desensitized rat dorsal spinal cord assessed as CGRP peptide release per 20 mins at 10 uM; type: functional; outline: as §11
Esophagus [43] = assay: Induction of neurogenic inflammation in capsaicin desensitized rat esophagus assessed as substance P release per 20 mins at 50 uM; type: functional; outline: as §11

Chain of Transient receptor potential cation channel subfamily A member 1 (Rattus norvegicus) (Q6RI86 whole entry): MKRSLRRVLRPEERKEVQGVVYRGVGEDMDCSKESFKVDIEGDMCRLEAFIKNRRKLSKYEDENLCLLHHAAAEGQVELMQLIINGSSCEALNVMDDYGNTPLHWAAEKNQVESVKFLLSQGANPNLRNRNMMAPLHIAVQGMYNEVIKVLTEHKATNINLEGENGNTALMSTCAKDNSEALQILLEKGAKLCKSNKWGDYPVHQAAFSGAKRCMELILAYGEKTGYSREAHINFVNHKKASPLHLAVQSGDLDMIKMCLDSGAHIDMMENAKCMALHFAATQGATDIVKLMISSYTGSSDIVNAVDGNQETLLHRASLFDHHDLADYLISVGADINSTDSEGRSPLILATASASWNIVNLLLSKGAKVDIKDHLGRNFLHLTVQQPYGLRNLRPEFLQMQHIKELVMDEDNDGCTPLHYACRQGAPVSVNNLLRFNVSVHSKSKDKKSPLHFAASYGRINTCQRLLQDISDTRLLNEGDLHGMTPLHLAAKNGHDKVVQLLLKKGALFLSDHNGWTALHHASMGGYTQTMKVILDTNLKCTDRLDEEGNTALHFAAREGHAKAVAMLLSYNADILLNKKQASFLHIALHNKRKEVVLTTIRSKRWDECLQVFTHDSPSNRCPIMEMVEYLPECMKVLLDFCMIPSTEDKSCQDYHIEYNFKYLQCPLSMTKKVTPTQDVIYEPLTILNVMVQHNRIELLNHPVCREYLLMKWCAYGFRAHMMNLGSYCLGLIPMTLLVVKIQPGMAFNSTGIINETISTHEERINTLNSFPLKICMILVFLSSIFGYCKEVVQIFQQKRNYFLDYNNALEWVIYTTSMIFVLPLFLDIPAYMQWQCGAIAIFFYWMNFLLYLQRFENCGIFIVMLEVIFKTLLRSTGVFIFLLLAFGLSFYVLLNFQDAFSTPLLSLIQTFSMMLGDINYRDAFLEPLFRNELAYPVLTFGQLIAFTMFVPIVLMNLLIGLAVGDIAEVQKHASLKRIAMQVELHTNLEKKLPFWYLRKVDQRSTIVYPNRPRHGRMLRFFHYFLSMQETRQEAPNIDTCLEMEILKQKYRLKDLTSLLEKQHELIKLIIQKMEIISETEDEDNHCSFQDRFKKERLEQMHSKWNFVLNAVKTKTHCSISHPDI
T1 sequence (Q6RI86 whole entry): as above
Chain of Transient receptor potential cation channel subfamily A member 1 (Homo sapiens) (O75762 whole entry): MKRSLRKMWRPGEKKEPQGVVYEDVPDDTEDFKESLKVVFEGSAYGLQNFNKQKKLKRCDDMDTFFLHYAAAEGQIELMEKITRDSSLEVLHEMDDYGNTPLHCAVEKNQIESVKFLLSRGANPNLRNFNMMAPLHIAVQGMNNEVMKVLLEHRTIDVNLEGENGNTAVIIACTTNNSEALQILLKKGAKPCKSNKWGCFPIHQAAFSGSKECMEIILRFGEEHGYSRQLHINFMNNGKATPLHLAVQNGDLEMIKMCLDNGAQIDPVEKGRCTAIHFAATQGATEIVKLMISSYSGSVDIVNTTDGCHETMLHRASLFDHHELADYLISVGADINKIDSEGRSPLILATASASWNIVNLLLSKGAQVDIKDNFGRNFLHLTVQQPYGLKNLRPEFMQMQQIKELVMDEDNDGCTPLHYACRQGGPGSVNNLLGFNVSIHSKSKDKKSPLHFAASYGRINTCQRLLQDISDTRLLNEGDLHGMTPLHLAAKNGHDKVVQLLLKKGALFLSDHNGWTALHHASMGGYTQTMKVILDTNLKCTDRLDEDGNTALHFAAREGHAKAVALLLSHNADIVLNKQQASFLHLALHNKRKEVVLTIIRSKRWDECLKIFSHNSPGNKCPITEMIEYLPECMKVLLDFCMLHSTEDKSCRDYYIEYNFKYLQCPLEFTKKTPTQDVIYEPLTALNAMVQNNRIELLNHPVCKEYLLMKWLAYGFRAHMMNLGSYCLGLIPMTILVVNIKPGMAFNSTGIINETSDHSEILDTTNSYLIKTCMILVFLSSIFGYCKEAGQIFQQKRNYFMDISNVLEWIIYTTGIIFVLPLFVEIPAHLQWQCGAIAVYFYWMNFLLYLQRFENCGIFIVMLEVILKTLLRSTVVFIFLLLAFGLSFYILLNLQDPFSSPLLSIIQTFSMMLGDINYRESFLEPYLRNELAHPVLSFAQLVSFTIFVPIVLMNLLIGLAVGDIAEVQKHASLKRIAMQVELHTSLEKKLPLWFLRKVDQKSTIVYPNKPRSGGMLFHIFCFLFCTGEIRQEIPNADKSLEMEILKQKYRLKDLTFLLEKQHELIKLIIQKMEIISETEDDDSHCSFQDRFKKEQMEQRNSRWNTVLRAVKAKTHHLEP

SMILES: CC12CCC(CC1=O)C2(C)C (stereo not drawn)
- Activity (Mus musculus [1]): Active

SMILES: Oc1cc2c(cc1O)CN(C(=S)NCCc1ccc(Cl)cc1)CCC2
- Activity [2]: Active
- Activity (Rattus norvegicus [3]): Active
- Activity (Mus musculus [4]): Active

SMILES: CCCCCC(O)/C=C/C=O (stereo not drawn) [4-HYDROXYNON-2-ENAL]
- Activity (Rattus norvegicus [5]): inactive
- Activity (Esophagus [6]): Active
- Activity [7]: inactive
- pEC50 [8]: 4.11
- Activity (Mus musculus [9]): Active
- Activity [10]: Active
- Activity (Spinal cord [11]): Active
- Activity (Mus musculus [12]): inactive
- Activity (Mus musculus [13]): Dose-dependent effect
- Activity [14]: Active
- Activity (Spinal cord [15]): Active
- Activity (Mus musculus [16]): inactive
- Activity [17]: inactive
- Activity (Rattus norvegicus [18]): inactive
- Activity (Esophagus [19]): Active
- Activity [20]: Active
- Activity (Mus musculus [21]): Active
- Activity [22]: inactive
- Activity [23]: Active
- Activity [24]: Active
- Activity (Mus musculus [25]): Dose-dependent effect
- Activity [26]: inactive
- Activity (Mus musculus [27]): inactive
- pEC50 [28]: 4.57
- Activity (Rattus norvegicus [29]): Dose-dependent effect
- Activity (Rattus norvegicus [30]): Dose-dependent effect
- Activity (Rattus norvegicus [31]): Active

SMILES: O=C/C=C/c1ccccc1 [CINNAMALDEHYDE]
- Activity (Spinal cord [32]): 160.5 fmol/g
- Activity (Esophagus [33]): 31.5 fmol/g
- Activity (Spinal cord [34]): 118.5 fmol/g
- Activity (Spinal cord [35]): 23.7 fmol/g
- Activity (Spinal cord [36]): 34.5 fmol/g
- Activity (Esophagus [37]): 93.2 fmol/g
- Activity (Esophagus [38]): 17.8 fmol/g
- Activity (Spinal cord [39]): 720.4 fmol/g
- Activity (Esophagus [40]): 6.3 fmol/g
- Activity (Esophagus [41]): 19.2 fmol/g
- Activity (Spinal cord [42]): 63.8 fmol/g
- Activity (Esophagus [43]): 5.8 fmol/g
